Assay results as given in ChEMBL document CHEMBL4145598, “Discovery and Development of 8-Substituted Cycloberberine Derivatives as Novel Antibacterial Agents against MRSA” (ACS Med Chem Lett, 2018).
Active and inactive are the calls of the source. The rule behind the calls is not given here.

Assays:
Staphylococcus aureus [1] = test: Antimicrobial activity against methicillin-sensitive Staphylococcus aureus ATCC 29213 after 18 hrs by agar dilution assay; assay type: functional; settings: ATCC 29213, 18 h
Staphylococcus aureus [2] = test: Antimicrobial activity against methicillin-sensitive Staphylococcus aureus isolate 15 after 18 hrs by agar dilution assay; assay type: functional; settings: isolate 15, 18 h
Staphylococcus aureus [3] = test: Antimicrobial activity against methicillin-sensitive Staphylococcus aureus isolate 13-17 after 18 hrs by agar dilution assay; assay type: functional; settings: isolate 13-17, 18 h
Staphylococcus aureus [4] = test: Antimicrobial activity against methicillin-sensitive Staphylococcus aureus isolate 13-19 after 18 hrs by agar dilution assay; assay type: functional; settings: isolate 13-19, 18 h
Staphylococcus aureus [5] = test: Antimicrobial activity against methicillin-sensitive Staphylococcus aureus isolate 13-20 after 18 hrs by agar dilution assay; assay type: functional; settings: isolate 13-20, 18 h
Staphylococcus aureus [6] = test: Antimicrobial activity against methicillin-sensitive Staphylococcus aureus isolate 13-21 after 18 hrs by agar dilution assay; assay type: functional; settings: isolate 13-21, 18 h
[7] = tested on: Staphylococcus epidermidis; test: Antimicrobial activity against methicillin-sensitive Staphylococcus epidermidis ATCC 12228 after 18 hrs by agar dilution assay; assay type: functional; settings: ATCC 12228, 18 h
[8] = tested on: Staphylococcus epidermidis; test: Antimicrobial activity against methicillin-sensitive Staphylococcus epidermidis isolate 13-1 after 18 hrs by agar dilution assay; assay type: functional; settings: isolate 13-1, 18 h
[9] = tested on: Staphylococcus saprophyticus; test: Antimicrobial activity against Staphylococcus saprophyticus ATCC 15305 after 18 hrs by agar dilution assay; assay type: functional; settings: ATCC 15305, 18 h
Staphylococcus hominis = test: Antimicrobial activity against Staphylococcus hominis ATCC 35982 after 18 hrs by agar dilution assay; assay type: functional; settings: ATCC 35982, 18 h
Staphylococcus aureus [10] = test: Antimicrobial activity against methicillin-resistant Staphylococcus aureus ATCC 33591 after 18 hrs by agar dilution assay; assay type: functional; settings: ATCC 33591, 18 h
How it was run: (§1)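 Drug-resistant S. aureus (MRSA/VISA) panel. It includes ATCC reference strains and clinical isolates from patients in Chinese hospitals. MIC was determined by standard methods and reported in μg/mL, with levofloxacin as the reference drug.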

Staphylococcus aureus [11] = test: Antimicrobial activity against methicillin-resistant Staphylococcus aureus isolate 13-18 after 18 hrs by agar dilution assay; assay type: functional; settings: isolate 13-18, 18 h; how it was run: as §1
Staphylococcus aureus [12] = test: Antimicrobial activity against methicillin-resistant Staphylococcus aureus isolate 13-23 after 18 hrs by agar dilution assay; assay type: functional; settings: isolate 13-23, 18 h; how it was run: as §1
Staphylococcus aureus [13] = test: Antimicrobial activity against methicillin-resistant Staphylococcus aureus isolate 12-3 after 18 hrs by agar dilution assay; assay type: functional; settings: isolate 12-3, 18 h; how it was run: as §1
Staphylococcus aureus [14] = test: Antimicrobial activity against methicillin-resistant Staphylococcus aureus isolate 12-8 after 18 hrs by agar dilution assay; assay type: functional; settings: isolate 12-8, 18 h; how it was run: as §1
Staphylococcus aureus [15] = test: Antimicrobial activity against methicillin-resistant Staphylococcus aureus isolate 12-13 after 18 hrs by agar dilution assay; assay type: functional; settings: isolate 12-13, 18 h; how it was run: as §1
Staphylococcus aureus [16] = test: Antimicrobial activity against methicillin-resistant Staphylococcus aureus isolate 12-16 after 18 hrs by agar dilution assay; assay type: functional; settings: isolate 12-16, 18 h; how it was run: as §1
Staphylococcus aureus [17] = test: Antimicrobial activity against methicillin-resistant Staphylococcus aureus ATCC-BAA-1708 after 18 hrs by agar dilution assay; assay type: functional; settings: ATCC-BAA-1708, 18 h; how it was run: as §1
Staphylococcus aureus [18] = test: Antimicrobial activity against vancomycin-intermediate Staphylococcus aureus ATCC 700698 after 18 hrs by agar dilution assay; assay type: functional; settings: ATCC 700698, 18 h
How it was run: (§2)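 MICs in μg/mL against drug-resistant S. aureus (MRSA/VISA) by standard methods, with levofloxacin as the reference drug. ATCC strains were used.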

Staphylococcus aureus [19] = test: Antimicrobial activity against vancomycin-intermediate Staphylococcus aureus ATCC 700699 after 18 hrs by agar dilution assay; assay type: functional; settings: ATCC 700699, 18 h; how it was run: as §2
[20] = Cytotoxicity against human A549 cells assessed as decrease in cell viability after 24 hrs by MTT assay; assay type: cell-based
How it was run: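 A549 cells were treated with compound at a series of concentrations for 24 h, and viability was read by MTT assay. Controls received 0.4% (v/v) DMSO. CC50 is given in μg/mL.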

[21] = Stability in Sprague-Dawley rat blood assessed as parent compound remaining at […] after 420 mins by LC-MS/MS analysis; assay type: ADME, tissue-based; settings: read-out: Stability
DNA = test: Binding affinity to Escherichia coli DH5-alpha supercoiled pET-32a DNA assessed as conversion of closed circular form to open circular form of DNA at 61.5 to 492 ug/ml after 4 hrs by agarose gel electrophoresis; assay type: nucleic-acid assay
How it was run: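 Supercoiled pET-32a plasmid DNA was incubated with compound at increasing concentrations for 4 h at 37 °C under physiological conditions. DNA forms were resolved by agarose gel electrophoresis.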

| SMILES | MIC (Staphylococcus aureus [1]) [µg/mL] | MIC (Staphylococcus aureus [2]) [µg/mL] | MIC (Staphylococcus aureus [3]) [µg/mL] | MIC (Staphylococcus aureus [4]) [µg/mL] | MIC (Staphylococcus aureus [5]) [µg/mL] | MIC (Staphylococcus aureus [6]) [µg/mL] | MIC [7] [µg/mL] | MIC [8] [µg/mL] | MIC [9] [µg/mL] | MIC (Staphylococcus hominis) [µg/mL] | MIC (Staphylococcus aureus [10]) [µg/mL] | MIC (Staphylococcus aureus [11]) [µg/mL] | MIC (Staphylococcus aureus [12]) [µg/mL] | MIC (Staphylococcus aureus [13]) [µg/mL] | MIC (Staphylococcus aureus [14]) [µg/mL] | MIC (Staphylococcus aureus [15]) [µg/mL] | MIC (Staphylococcus aureus [16]) [µg/mL] | MIC (Staphylococcus aureus [17]) [µg/mL] | MIC (Staphylococcus aureus [18]) [µg/mL] | MIC (Staphylococcus aureus [19]) [µg/mL] | other results |
| --- | --- | --- | --- | --- | --- | --- | --- | --- | --- | --- | --- | --- | --- | --- | --- | --- | --- | --- | --- | --- | --- |
| COc1ccc2c(c[n+]3c4c2ccc2c5c(cc(c24)CC3)OCO5)c1OC(C)=O.[Cl-] | 1 | 2 | 1 | 8 | 2 | 4 | 1 | 2 | 4 | 2 | 4 | 1 | 2 | 4 | 8 | 4 | 2 | 8 | 16 | 32 | CC50 at 24 h [20]: > 33.6 µg/mL |
| COc1ccc2c(c[n+]3c4c2ccc2c5c(cc(c24)CC3)OCO5)c1NC(=O)c1ccccn1.[Cl-] | > 64 | > 64 | > 64 | > 64 | > 64 | > 64 | > 64 | > 64 | > 64 | > 64 | > 64 | > 64 | > 64 | > 64 | > 64 | > 64 | > 64 | > 64 | > 64 | > 64 | – |
| COc1ccc2c(c[n+]3c4c2ccc2c5c(cc(c24)CC3)OCO5)c1NC(=O)c1csnn1.[Cl-] | 2 | 4 | 2 | 2 | 2 | 2 | 4 | 2 | 4 | 2 | 2 | 2 | 2 | 2 | 2 | 4 | 2 | 2 | 16 | 8 | remaining at 7 h [21]: 57.2%; CC50 at 24 h [20]: 16.1 µg/mL; Activity (DNA): Active |
| COc1cccc(C(=O)COc2c(OC)ccc3c2c[n+]2c4c3ccc3c5c(cc(c34)CC2)OCO5)c1.[Br-] | 16 | 32 | 4 | 4 | 8 | 16 | 16 | 8 | 8 | 64 | 4 | 4 | 16 | 16 | 16 | 8 | 8 | 64 | > 64 | > 64 | – |
| COc1ccc2c(c[n+]3c4c2ccc2c5c(cc(c24)CC3)OCO5)c1N.[Cl-] | 4 | 4 | 4 | 8 | 4 | 8 | 8 | 8 | 8 | 8 | 4 | 8 | 8 | 8 | 4 | 4 | 4 | 4 | 64 | 4 | – |
| COc1ccc2c(c[n+]3c4c2ccc2c5c(cc(c24)CC3)OCO5)c1OCC(=O)c1ccc(F)cc1.[Br-] | 64 | 8 | 16 | 8 | 16 | 8 | 8 | 8 | 32 | 32 | 8 | 16 | 8 | 8 | 8 | 8 | 16 | 64 | > 64 | > 64 | – |
| COc1ccc2c(c[n+]3c4c2ccc2c5c(cc(c24)CC3)OCO5)c1OCC(=O)c1ccc(C)cc1.[Br-] | 4 | 8 | 4 | 4 | 8 | 4 | 2 | 8 | 4 | 4 | 4 | 4 | 4 | 4 | 8 | 4 | 4 | 8 | > 64 | > 64 | – |
| COc1ccc2c(c[n+]3c4c2ccc2c5c(cc(c24)CC3)OCO5)c1OCC(=O)c1ccc(C(F)(F)F)cc1.[Br-] | > 64 | > 64 | > 64 | > 64 | > 64 | > 64 | > 64 | > 64 | > 64 | > 64 | > 64 | > 64 | > 64 | > 64 | > 64 | > 64 | > 64 | > 64 | > 64 | > 64 | – |
| COc1ccc2c(c[n+]3c4c2ccc2c5c(cc(c24)CC3)OCO5)c1OCC(=O)C12CC3CC(CC(C3)C1)C2.[Br-] | 4 | 2 | 2 | 4 | 4 | 2 | 2 | 2 | 2 | 2 | 2 | 4 | 2 | 4 | 4 | 4 | 2 | 4 | 8 | 8 | remaining at 7 h [21]: 58%; CC50 at 24 h [20]: 2 µg/mL |
| COc1ccc2c(c[n+]3c4c2ccc2c5c(cc(c24)CC3)OCO5)c1OCC(=O)C1CC1.[Br-] | > 64 | > 64 | > 64 | > 64 | > 64 | > 64 | > 64 | > 64 | > 64 | > 64 | > 64 | > 64 | > 64 | > 64 | > 64 | > 64 | > 64 | > 64 | > 64 | > 64 | – |
| COc1ccc2c(c[n+]3c4c2ccc2c5c(cc(c24)CC3)OCO5)c1NC(=O)c1cc(C)n(C)n1.[Cl-] | 16 | 16 | 16 | 8 | 8 | 16 | 32 | > 64 | > 64 | > 64 | 64 | 32 | 8 | 32 | 32 | 16 | 16 | 16 | > 64 | 4 | – |
